Scp1 inh – Scp-1 phosphatase inhibitors, primary screen, biochemical, colorimetric, uHTS; Carboxy-terminal domain RNA polymerase II polypeptide A small phosphatase 1 (Homo …; Recombinant Scp1, phosphopeptide, malachite green phosphate absorbance; inhibition, % at 20 µM; actives 0.88% (n = 340,000); AID 493091, 2011;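 active means inhibition above about 50% at 20 µM, limit read from the data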;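 further: plate controls were DMSO wells with enzyme for no effect and wells lacking enzyme for full effect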
Target sequence (Q9GZU7 76-261 limits assumed): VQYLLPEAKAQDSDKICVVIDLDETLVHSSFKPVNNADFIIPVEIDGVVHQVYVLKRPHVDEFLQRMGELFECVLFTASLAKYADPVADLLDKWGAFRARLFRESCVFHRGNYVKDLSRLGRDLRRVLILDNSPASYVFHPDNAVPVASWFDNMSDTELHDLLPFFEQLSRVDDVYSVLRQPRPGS
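System: SCP-1 catalytic domain; Reagent: Phospho 17-mer peptide substrate; Doses: one concentration, 20 µM, with 1.0% DMSO; Incubation: 45 min room-temperature reaction, 5 min colour, 30 min stabiliser; Signal: Phosphate-binding colour reagent, absorbance read at 630 nm.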
STEP block – STEP phosphatase inhibitors, primary screen, biochemical, fluorescence intensity, uHTS; Tyrosine-protein phosphatase non-receptor type 5 (Homo sapiens), P54829; inhibition, % at 20 µM; actives 0.25% (n = 360,000); recombinant STEP, OMFP fluorogenic substrate; AID 588621, 2011;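 active means inhibition at 20 µM, scaled per plate between control wells, above about 37%, limit read from the data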;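 further: 0% = DMSO with enzyme and substrate and 100% = substrate only without enzyme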
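Also added – OMFP at 25 µM · Test system – STEP tyrosine phosphatase · Technique – FITC-channel fluorescence of OMFP product · Schedule – 20 min at room temperature, dark · Evaluation – control-normalized % inhibition with plate pattern correction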
Rpn11 block – Rpn11 (PSMD14) deubiquitinase inhibitors, primary screen, biochemical, fluorescence polarization, uHTS; 26S proteasome non-ATPase regulatory subunit 14 (Homo sapiens), O00487; human 26S proteasome, Ub4-pepOG fluorescence polarization; 20S core pre-blocked with epoxomicin; inhibition, % at 20 µM; actives 0.59% (n = 360,000); AID 588493, 2011;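 active means inhibition at 20 µM, scaled to each plate's controls, above about 33%, limit read from the data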
Target sequence (O00487 whole entry, looked up): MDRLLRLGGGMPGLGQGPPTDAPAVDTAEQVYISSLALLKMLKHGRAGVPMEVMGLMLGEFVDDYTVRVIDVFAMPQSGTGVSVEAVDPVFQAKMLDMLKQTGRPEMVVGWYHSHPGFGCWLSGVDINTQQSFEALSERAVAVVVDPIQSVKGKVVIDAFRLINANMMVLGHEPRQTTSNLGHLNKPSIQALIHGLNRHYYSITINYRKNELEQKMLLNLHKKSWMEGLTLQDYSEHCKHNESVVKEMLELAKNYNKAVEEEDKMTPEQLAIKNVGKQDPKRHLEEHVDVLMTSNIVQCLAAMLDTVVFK
DNMT1 block – human DNMT1 methyltransferase inhibitors, primary screen, biochemical, molecular beacon, fluorescence, HinP1I cleavage, uHTS | DNA (cytosine-5)-methyltransferase 1 (Homo sapiens), P26358 | inhibition (reported as % activation of signal), % at 10 µM | actives 0.83% (n = 360,000); in the data active means inhibition above about 50%
LMPTP inh – LMPTP phosphatase inhibitors, primary screen, biochemical, fluorescence intensity, uHTS; inhibition, % at 20 µM; AID 651560, 2012; recombinant LMPTP-A, OMFP fluorogenic substrate; actives 0.22% (n = 360,000); Low molecular weight phosphotyrosine protein phosphatase (Homo sapiens), P24666;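 active means compounds that cut the enzyme signal by at least half of the control window in the single-dose screen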;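 further: plate controls were DMSO wells with enzyme plus substrate for no effect and substrate without enzyme for full effect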
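Test system: LMPTP-A, protein tyrosine phosphatase of low molecular weight; Input: 0.625 nM enzyme; Incubation: 50 min dark incubation at room temperature; Signal: endpoint fluorescence intensity from OMFP dephosphorylation; Read-out basis: % inhibition versus control wells.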
Rpn11 inh conf – Rpn11 (PSMD14) deubiquitinase inhibitors, confirmation, biochemical, fluorescence polarization, single concentration; inhibition, % at 20 µM; shares compounds with Rpn11 block; actives 29% (n = 1,900); purified human 26S proteasome, Ub4-pepOG fluorescence polarization; proteasome pretreated with epoxomicin
MMP-2 inh – MMP-2 enzyme inhibition, confirmation, counter-screen for RPN11 inhibitor project, biochemical, fluorescence, single concentration. shares compounds with Rpn11 block. recombinant MMP-2, FRET peptide cleavage fluorescence. inhibition, % at 20 µM. actives 4% (n = 1,900);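 further: human MMP-2 activated beforehand with APMA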
Thrombin inh – bovine thrombin protease inhibition, confirmation, counter-screen for Rpn11 inhibitor project, biochemical, fluorescence polarization, single concentration. inhibition, % at 20 µM. AID 602333, 2012. bovine thrombin cleavage of Ub4-pepOG. shares compounds with Rpn11 block. actives 13% (n = 1,900);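 active means mean inhibition at least 40% at 20 µM, or signal 3 deviations below plate average, so some actives read negative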;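 further: plate controls were thrombin with DMSO for no effect and buffer wells lacking thrombin for full effect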
Active calls of the source: *. The list is not random: actives were taken first. Their share in the collection is about 2%. Unless noted, no stated cut-off is given here; in the data, active means inhibition above about 40%; inactive means the rest.

Results for CCOC(=O)Cn1c(=NC(=O)c2cc(-c3cccs3)nc3ccccc23)sc2cc(S(N)(=O)=O)ccc21 ?
Scp1 inh: 13; STEP block: 0; Rpn11 block: 94*; DNMT1 block: 12; LMPTP inh: 2; Rpn11 inh conf: 18; MMP-2 inh: -24; Thrombin inh: 5

What do the screens show for `Cc1ccc(CNC(=O)c2ccc(F)c(S(=O)(=O)N3CCOCC3)c2)cc1`?
Scp1 inh: -4; STEP block: -2; Rpn11 block: -6; DNMT1 block: 15; LMPTP inh: 1

What do the screens show for `COc1ccc(CNC(=O)C2CCN(S(=O)(=O)c3ccccc3)CC2)cc1`?
Scp1 inh: 18; STEP block: -2; Rpn11 block: -15; DNMT1 block: 1; LMPTP inh: -2

Results for CCCCn1c(O)c(/C=C/C=C/C=Nc2ccccc2)sc1=S ?
Scp1 inh: -8; STEP block: 5; Rpn11 block: 81*; DNMT1 block: 47; LMPTP inh: 2; Rpn11 inh conf: 35; MMP-2 inh: 19; Thrombin inh: 37

Results for CC(C)c1ccc(N(CC(=O)N/N=C/c2ccc(OC3CSC3)cc2)S(=O)(=O)c2ccccc2)cc1 ?
Scp1 inh: -1; STEP block: -1; Rpn11 block: 40*; DNMT1 block: 2; LMPTP inh: 2; Rpn11 inh conf: -19; MMP-2 inh: -5; Thrombin inh: -19

What do the screens show for `Clc1cccc(CNc2ccn3nc(-c4cccc(OCc5ccccc5)c4)cc3n2)c1`?
STEP block: 1; Rpn11 block: 6; DNMT1 block: -31; LMPTP inh: 6

How did CC(C)(C)OC(=O)C[C@@H]1C/C=C\C[C@H](CC(=O)N(CCO)Cc2ccccc2)C(=O)N[C@@H](Cc2c[nH]c3ccccc23)COC1=O do in these assays?
Scp1 inh: -2; STEP block: 2; Rpn11 block: 3; DNMT1 block: -16; LMPTP inh: 1

How did Fc1ccccc1NC(=S)NN(Cc1ccccc1)c1ccccc1 do in these assays?
Scp1 inh: -8; STEP block: 0; Rpn11 block: 111*; DNMT1 block: -3; LMPTP inh: 2; Rpn11 inh conf: -1; MMP-2 inh: 46*; Thrombin inh: -4

What do the screens show for `CCOC(=O)C1=C(C)N=c2s/c(=C\c3ccc(OCC(=O)O)c(OC)c3)c(=O)n2C1c1ccc(OC)cc1` (stereo unspecified)?
Scp1 inh: 2; STEP block: 3; Rpn11 block: 41*; DNMT1 block: 1; LMPTP inh: 2; Rpn11 inh conf: 8; MMP-2 inh: -51; Thrombin inh: 11

What do the screens show for `Cc1cccc(NC(=O)C(C)SCc2nc3sc4c(c3c(=O)[nH]2)CCCC4)n1` (stereo unspecified)?
Scp1 inh: -1; STEP block: 14; Rpn11 block: 48*; DNMT1 block: 4; LMPTP inh: 1; Rpn11 inh conf: 35; MMP-2 inh: -19; Thrombin inh: 24

Results for COC(=O)c1ccc2nc(-c3ccc(F)cc3)c(Cc3ccccc3C(F)(F)F)n2c1 ?
LMPTP inh: 2

Results for CCn1c(=O)cc(C(F)(F)F)[nH]c1=S ?
Scp1 inh: -3; STEP block: 0; Rpn11 block: 53*; DNMT1 block: 2; LMPTP inh: -2; Rpn11 inh conf: -2; MMP-2 inh: 9; Thrombin inh: -10

What do the screens show for `C/C(=N\NC(=O)C(=O)Nc1ccc(C)c(Cl)c1)c1ccncc1`?
Scp1 inh: -2; STEP block: 11; Rpn11 block: 90*; DNMT1 block: 24; LMPTP inh: 0; Rpn11 inh conf: 1; MMP-2 inh: -36; Thrombin inh: -41

How did O=C(COC(=O)c1ccc(S(=O)(=O)N2CCc3ccccc3C2)cc1)NC1CCS(=O)(=O)C1 (stereo unspecified) do in these assays?
Scp1 inh: 11; STEP block: 2; Rpn11 block: 49*; DNMT1 block: -2; LMPTP inh: 1; Rpn11 inh conf: -12; MMP-2 inh: 25; Thrombin inh: -22

What do the screens show for `O=C(COc1ccc(Cl)cc1)N(Cc1ccccc1)c1ccccn1`?
Scp1 inh: -2; STEP block: -2; Rpn11 block: -2; DNMT1 block: 3; LMPTP inh: 1

How did CCNC(=O)C1(C)CCN1CCC(=O)c1ccc(Br)cc1 (stereo unspecified) do in these assays?
STEP block: -2; Rpn11 block: 0; DNMT1 block: 9; LMPTP inh: -1

What do the screens show for `C[C@@H](NC(=O)c1ncn2c1c(=O)[nH]c1cccnc12)c1ccccc1`?
STEP block: 0; Rpn11 block: -1; DNMT1 block: 5; LMPTP inh: 2

Results for CCOC(=O)C1=C(C)Nc2sc(C(=O)c3ccc(F)cc3)c(N)c2C1c1ccc(C(=O)OC)cc1 (stereo unspecified) ?
Scp1 inh: -10; STEP block: 2; Rpn11 block: 38*; DNMT1 block: -10; LMPTP inh: 4; Rpn11 inh conf: 11; MMP-2 inh: 32; Thrombin inh: -11

How did O=C(O)c1ccccc1-c1ccc(/C=C2\SC(=O)N(c3ccccc3)C2=O)o1 do in these assays?
Scp1 inh: 26; STEP block: 10; Rpn11 block: 10; DNMT1 block: 14; LMPTP inh: 1

How did CCn1nnnc1SCC(=O)Nc1nc(C)c(C)s1 do in these assays?
Scp1 inh: 8; STEP block: 1; Rpn11 block: 2; DNMT1 block: 0; LMPTP inh: 0

How did O=c1cc(-c2ccc(Cl)cc2)[nH][nH]1 do in these assays?
Scp1 inh: -8; STEP block: 2; Rpn11 block: 110*; DNMT1 block: -11; LMPTP inh: 1; Rpn11 inh conf: -7; MMP-2 inh: -28; Thrombin inh: -13

High-throughput results (PubChem BioAssay)
